Measurements as given in ChEMBL document CHEMBL1155452, “Oncocin (VDKPPYLPRPRPPRRIYNR-NH2): a novel antibacterial peptide optimized against gram-negative human pathogens” (J Med Chem, 2010).

Experiments:
Escherichia coli [1] = experiment: Antimicrobial activity against Escherichia coli 455/7 after 20 hrs by broth microdilution method; assay type: functional; conditions: 455/7, 20 h
Summary of the method: (§1)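 Pathogens grown overnight on Columbia agar. Colonies suspended in 0.9% saline to OD 0.1, diluted 1:300 in 1% TSB, final (1-2) × 10^5 cfu/well. Peptides 2-fold serially diluted in 1% TSB from 128 to typically 0.5 μg/mL. Incubation at 37 °C; A595 read after 20 ± 2 h. MIC is the lowest concentration with absorbance not above medium only. Triplicate.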

Escherichia coli [2] = experiment: Antibacterial activity against Escherichia coli BL21 AI after 20 hrs by broth microdilution assay; assay type: functional
Summary of the method: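 Nutrient-broth overnight cultures diluted in 1% TSB; E. coli BL21AI 7.5 × 10^5 cells/well, M. luteus ATCC 10240 2 × 10^6 cells/well. Peptides serially 2-fold diluted in 1% TSB from 128 to typically 0.5 μg/mL. Incubation at 37 °C; A595 read after 20 ± 2 h. MIC is the lowest concentration with absorbance not above medium only. Triplicate.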

Klebsiella pneumoniae [3] = experiment: Antimicrobial activity against Klebsiella pneumoniae 57 USA after 20 hrs by broth microdilution method; assay type: functional; summary of the method: as §1
[4] = Stability in 25% mouse serum assessed as compound remaining at 75 ug/ml after 2 hrs by MALDI-TOF-MS analysis; assay type: ADME, cell-free; conditions: read-out: Stability
Summary of the method: (§2)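 Peptide at 75 μg/mL final in pooled mouse serum (undiluted or 25% v:v aqueous), 37 °C. Triplicate aliquots taken at 0, 30, 60, 120 and 240 min and precipitated with 3% TCA on ice for 10 min. Supernatant neutralized with NaOH and analysed by RP-HPLC on C18 with TFA-containing gradient. Amounts expressed relative to 0 min; metabolites identified by MALDI-TOF-MS.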

Acinetobacter baumannii = experiment: Antimicrobial activity against Acinetobacter baumannii ICB 14072 after 20 hrs by broth microdilution method; assay type: functional; conditions: ICB 14072, 20 h; summary of the method: as §1
Escherichia coli [5] = experiment: Antimicrobial activity against Escherichia coli 70329001 after 20 hrs by broth microdilution method; assay type: functional; conditions: Escherichia coli, 70329001, 20 h; summary of the method: as §1
Enterobacter cloacae = experiment: Antimicrobial activity against Enterobacter cloacae 34654 after 20 hrs by broth microdilution method; assay type: functional; conditions: Enterobacter cloacae, 34654, 20 h; summary of the method: as §1
Stenotrophomonas [6] = experiment: Antimicrobial activity against Stenotrophomonas ICB 7569 after 20 hrs by broth microdilution method; assay type: functional; conditions: ICB 7569, 20 h; summary of the method: as §1
Klebsiella pneumoniae [7] = experiment: Antimicrobial activity against Klebsiella pneumoniae ATCC 27799 after 20 hrs by broth microdilution method; assay type: functional; conditions: ATCC 27799, 20 h
Summary of the method: (§3)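 Pathogenic strains grown overnight on Columbia agar, colonies suspended in 0.9% saline to OD 0.1, diluted 1:300 in 1% TSB; final (1-2) × 10^5 cfu/well. Peptides 2-fold serially diluted in 1% TSB from 128 μg/mL, typically to 0.5 μg/mL. Incubated 37 °C, absorbance at 595 nm after 20 ± 2 h, in triplicate; MIC = lowest concentration with absorbance not exceeding medium only.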

Stenotrophomonas [8] = experiment: Antimicrobial activity against Stenotrophomonas ICB 7789 after 20 hrs by broth microdilution method; assay type: functional; conditions: ICB 7789, 20 h; summary of the method: as §1
[9] = Drug uptake in Escherichia coli BL21 AI assessed as intracellular localization at 30 ug/ml after 20 mins by confocal fluorescence microscopy; assay type: ADME, cell-based; conditions: escherichia coli bl21, 20 min; in the assay text read “30 uM” for “30 ug/ml”
Summary of the method: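 E. coli BL21 AI overnight culture diluted to 1.5 × 10^7 cells/mL in 1% TSB. 5(6)-Carboxyfluorescein N-terminally labelled peptide added at 30 μmol/L final, with 60-fold molar excess of TAMRA to quench extracellular fluorescence. Imaged at room temperature at 20 and 50 min by confocal laser scanning microscopy (488 nm excitation), with phase contrast.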

Escherichia coli [10] = experiment: Antimicrobial activity against Escherichia coli 70430001 after 20 hrs by broth microdilution method; assay type: functional; conditions: Escherichia coli, 70430001, 20 h; summary of the method: as §1
Escherichia coli [11] = experiment: Antimicrobial activity against Escherichia coli 70502001 after 20 hrs by broth microdilution method; assay type: functional; conditions: Escherichia coli, 70502001, 20 h; summary of the method: as §1
Pseudomonas aeruginosa [12] = experiment: Antimicrobial activity against Pseudomonas aeruginosa 70108001 after 20 hrs by broth microdilution method; assay type: functional; conditions: Pseudomonas aeruginosa, 70108001, 20 h; summary of the method: as §3
Escherichia coli [13] = experiment: Antimicrobial activity against Escherichia coli 8474 after 20 hrs by broth microdilution method; assay type: functional; conditions: Escherichia coli, 8474, 20 h; summary of the method: as §1
Klebsiella pneumoniae [14] = experiment: Antimicrobial activity against Klebsiella pneumoniae 8085 after 20 hrs by broth microdilution method; assay type: functional; conditions: Klebsiella pneumoniae, 8085, 20 h; summary of the method: as §1
[15] = Stability in 25% mouse serum assessed as half life at 75 ug/ml by MALDI-TOF-MS analysis; assay type: ADME, cell-free; summary of the method: as §2
Pseudomonas aeruginosa [16] = experiment: Antimicrobial activity against Pseudomonas aeruginosa DSM 3227 after 20 hrs by broth microdilution method; assay type: functional; conditions: DSM 3227, 20 h; summary of the method: as §3

Substance: H-VDKPPYLPRPRPPRRIYNR-NH2 [ONCOCIN]
- MIC (Escherichia coli [1]): 0.5 mg/L
- MIC (Escherichia coli [2]): 4 mg/L
- MIC (Klebsiella pneumoniae [3]): 0.25 mg/L
- remaining at 2 h, 75 ug/ml [4]: 60%
- MIC (Acinetobacter baumannii): 1 mg/L
- MIC (Escherichia coli [5]): 1 mg/L
- MIC (Enterobacter cloacae): 0.25 mg/L
- MIC (Stenotrophomonas [6]): 8 mg/L
- MIC (Klebsiella pneumoniae [7]): 1 mg/L
- MIC (Stenotrophomonas [8]): 32 mg/L
- Activity [9]: Active
- MIC (Escherichia coli [10]): 1 mg/L
- MIC (Escherichia coli [11]): 1 mg/L
- MIC (Pseudomonas aeruginosa [12]): 4 mg/L
- MIC (Escherichia coli [13]): 0.5 mg/L
- MIC (Klebsiella pneumoniae [14]): 0.5 mg/L
- half-life at 75 ug/ml [15]: 1.17 h
- MIC (Pseudomonas aeruginosa [16]): 4 mg/L
